Measurements reported in article PMC4931879 (The Journal of Pharmacology and Experimental Therapeutics, 2016).

Assays:
[1] = system: Aβx-42 in H4-APPsw cell cultures; assay: Automated multiplex HTRF assay, Aβx-42 in H4-APPsw cell cultures; type: cell-based
How it was run: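 H4-APPsw cultures treated overnight, 1 pM to 50 μM. Aβx-42 and Aβ1-x were read together in an automated HTRF multiplex; the Aβx-42 detection pairing includes monoclonal 4G8. Concentrations came from synthetic-peptide calibration curves (quadratic fit). Seven independent assays; IC50 for Aβx-42 and maximum percent inhibition for Aβ1-x, given with standard deviations.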

[2] = system: Aβ1-42, Aβ1-40, Aβ1-38 and Aβ1-37 in H4-APPsw cell cultures; type: cell-based; conditions: overnight
How it was run: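 H4-APPsw cultures incubated overnight with test compound at 0.46 to 333 nM, with 0.1% DMSO vehicle and a γ-secretase inhibitor reference at 1 μM. Aβ1-42, Aβ1-40, Aβ1-38 and Aβ1-37 were measured by Meso Scale 4-plex immunoassay. Concentrations came from on-plate synthetic-peptide calibration curves (quadratic fit), in pM corrected for dilution. Two replicate wells, standard error shown.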

[3] = system: CSF Aβ peptides; assay: CSF Aβ peptides in healthy human subjects after a single 900-mg oral dose; type: in vivo
How it was run: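 Placebo-controlled, double-blind single-dose panel of 15 healthy young men and women of non-child-bearing potential. Single 900-mg oral dose or placebo, given fasted. CSF collected via indwelling lumbar catheter at −1, 0, 2, 4, 6, 8, 12, 15, 18 and 24 h. Aβ1-42/40/38 measured by Meso Scale 3-plex; Aβ1-37 by 26D6/Aβ1-37-selective polyclonal ELISA; Aβ1-x by 4G8/26D6-HRP ELISA.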

[4] = Plasma exposure in rats after single intravenous doses; type: in vivo, Sprague-Dawley rats; conditions: rat, intravenous 1, 5, 10 mg/kg
How it was run: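 Same IV rat study: fasted females, 1, 5 or 10 mg/kg in PEG400/ethanol/Solutol, n = 4 per time point from 10 min to 24 h. Blood taken by cardiac puncture into EDTA for plasma. Plasma deproteinized and extracted with acetonitrile, then analysed by UPLC-MS/MS (C18 column at 60°C); quantitation range 10–5000 nM.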

[5] = Distribution into rat brain after oral administration; type: in vivo, rats; conditions: 10 mg/kg oral
How it was run: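 Rats dosed orally at 10 mg/kg in PEG400/Solutol/TPGS (90:5:5 w/w/w). n = 3 per time point, sampled at 1, 4, 8 and 24 h. Jugular blood collected into EDTA and centrifuged at 4°C (1500–2000 × g). Brain blotted, weighed and homogenized in 4 volumes of PBS; cerebellum analysed. Samples stored at −20°C, then LC-MS/MS. Brain-to-plasma ratios per time point and brain/plasma AUC ratio.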

[6] = system: Aβ1-42 in H4-APPsw cell cultures; assay: Aβ1-42 immunoassay; type: cell-based; conditions: read-out: Aβ1-42 IC50
How it was run: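 Overnight exposure of H4-APPsw cultures, 10 pM to 10 μM. Aβ1-42 and Aβ1-40 were measured in parallel from the same cultures by automated HTRF immunoassays. Concentrations came from synthetic-peptide calibration curves (quadratic fit). Three independent assays; IC50 given with standard deviation.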

[7] = system: Notch1; assay: Cell-based transcriptional reporter assay, Notch1; conditions: read-out: Notch1 IC50
[8] = system: CSF Aβ peptides; assay: CSF Aβ peptides in dogs after single oral doses; type: in vivo, beagle dogs; conditions: dog
How it was run: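 Male beagles, about 1 year old, 8–11 kg, with indwelling lumbar catheters; CSF sampled while conscious and lightly restrained. Fasted 16 h before dosing, fed 4 h after. Four dogs in a randomized crossover with 1-week washout: oral 2, 5 or 30 mg/kg or vehicle. CSF taken predose and up to 72 h, spun at 1330 × g for 10 min at 4°C. Aβ1-42/40/38/37 measured by Meso Scale 4-plex; the four were also summed.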

[9] = system: amyloid-β precursor protein C-terminal fragment; assay: APP C-terminal fragment accumulation in rat brain; type: in vivo, rats; conditions: 30 mg/kg oral, 8 or 12 hours
[10] = system: Notch3; assay: Cell-based transcriptional reporter assay, Notch3; conditions: read-out: Notch3 IC50
[11] = system: brain Aβ peptides; assay: Brain Aβ peptides in rats after single intravenous doses; type: in vivo, Sprague-Dawley rats; conditions: rat
How it was run: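 Female Sprague-Dawley rats, 10–12 weeks old, fasted from 16 h before to 4 h after dosing. Given IV 1, 5 or 10 mg/kg or vehicle (PEG400/ethanol/Solutol HS 15, 93:5:2 w/w/w; 1.5 ml/kg) in randomized order. n = 4 per time point, killed by CO2 at 10 min, 30 min, and 1, 3, 7, 12 and 24 h. Brain without cerebellum frozen in liquid nitrogen. Aβ1-42/40/38/37 measured by singleplex ELISAs; Aβ1-x by 4G8/252Q6-HRP ELISA; compared with vehicle.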

[12] = system: Aβ1-42; assay: PK/PD across species: Aβ1-42 trough versus plasma exposure; type: in vivo; conditions: nonlinear fit of the entire data set: rat, dog, monkey, human
How it was run: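 CSF Aβ1-42 trough (lowest level after dosing) plotted against plasma AUC and Cmax. Values were per individual human subject and per dose in individual dogs and monkeys. Rats used group means, with troughs for both brain and CSF, drawn from the IV study plus two further time courses. A nonlinear fit of the pooled data gave the exposure at 50% inhibition.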

[13] = system: Aβ1-x in H4-APPsw cell cultures; assay: Automated multiplex HTRF assay, Aβ1-x in H4-APPsw cell cultures; type: cell-based; conditions: read-out: Aβ1-x maximum inhibition, H4-APPsw cell cultures, overnight, at 50 μM; ± standard deviation
[14] = 14-day daily oral dose safety assessment in rats; type: in vivo; conditions: for AUC at 14 days: rat, in vivo, po, 100 mg/kg
How it was run: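 Safety study in male and female rats given daily oral doses of 10, 30 or 100 mg/kg for 14 days; plasma AUC determined on day 14.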

[15] = system: Aβ peptides in H4-APPsw cell cultures; type: cell-based; conditions: overnight, 100 nM
How it was run: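 H4-APPsw cultures incubated overnight with 0.1% DMSO or test compound at 100 nM. Aβ peptides were immunoprecipitated and analysed by MALDI mass spectrometry. Peaks were assigned by expected mass, referenced to an equimolar mix of synthetic peptides including [14N]Aβ1-40.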

[16] = system: CSF Aβ peptides; assay: CSF Aβ peptides in monkeys after single intravenous doses; type: in vivo, cynomolgus monkeys; conditions: monkey
[17] = Plasma exposure in monkeys after single intravenous doses; type: in vivo, cynomolgus monkeys; conditions: monkey, intravenous 5 or 15 mg/kg
How it was run: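 Crossover in four lumbar-catheterized male cynomolgus monkeys given IV 5 or 15 mg/kg or vehicle. Blood drawn at 1, 2, 3, 4, 5 and 30 min and at 1, 2, 4, 7, 10, 24 and 48 h. Samples kept on ice and centrifuged at 2880 × g for 10 min; plasma kept for compound levels.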

[18] = system: Aβ1-42 levels in cerebrospinal fluid; conditions: clinical trials, even at high doses; ref Galasko et al., 2007; cited from earlier work
[19] = 30 mg/kg oral, 24 hours after dose
[20] = single intravenous dose 1, 5 or 10 mg/kg
[21] = intravenous, 12–24 hours after the 30-mg/kg dose (so in the source)

C[C@H](c1ccc(F)cc1CCCC(=O)O)N(c1cc(F)ccc1F)S(=O)(=O)c1ccc(Cl)cc1 [BMS-299897, (R)-4-(2-(1-((4-chloro-N-(2,5-difluorophenyl)phenyl)sulfonamido)ethyl)-5-fluorophenyl)butanoic acid, reference compound]
Reduction of Aβx-42 versus Aβ1-x in the multiplex assays (relative potency) ([1]; H4-APPsw cell cultures, overnight, 1 pM to 50 μM): approximately equal potency | Effect on production of Aβ1-42, Aβ1-40, Aβ1-38 and Aβ1-37 ([2]; 1 μM): inhibited production of all four Aβ peptides

CNc1nc(Nc2ccc(-n3cnc(C)n3)c(OC)c2)nc2c1CC[C@H]2c1ccc(F)cc1 [BMS-932481, (S)-7-(4-fluorophenyl)-N2-(3-methoxy-4-(3-methyl-1H-1,2,4-triazol-1-yl)phenyl)-N4-methyl-6,7-dihydro-5H-cyclopenta[d]pyrimidine-2,4-diamine]
CSF Aβ1-37 increase [3]: ca. 12 fold | CSF Aβ1-40 change [3]: decrease | CSF Aβ1-42, level relative to predose ([3]; after 24 hours): 50 % of predose levels | CSF Aβ1-38 increase ([3]; gradual increase): about 2 fold | CSF Aβ1-x transient increase ([3]; the same increase in the placebo group): approximately 40% | Concentrations in blood plasma, dose proportionality [4]: dose-proportional | Brain penetration [5]: moderate brain penetration | IC50 [6]: 0.0066 µM | IC50 [7]: ~1 µM | IC50 ([1]; read-out: Aβx-42 IC50): 0.0055 µM | CSF Aβ1-37 maximal increase ([8]; 30 mg/kg oral): 5 fold | CSF Aβ1-40 maximum reduction [8, 19]: ca. 65% | CSF Aβ1-42 maximum reduction [8, 19]: ca. 65% | Effect on the sum of the four CSF Aβ peptides ([8]; oral 2, 5 or 30 mg/kg): little, if any, effect | Effect on APP C-terminal fragment accumulation in brain [9]: no effect | IC50 [10]: ~1 µM | Sum of brain Aβ1-42, Aβ1-40, Aβ1-38 and Aβ1-37 concentrations, change ([11]; intravenous 1, 5 or 10 mg/kg): no significant changes | Brain Aβ1-x change ([11]; intravenous, any dose or time point): no significant changes | Brain Aβ1-37 maximal increase [11, 20]: ca. 6 fold | Brain Aβ1-38 maximal increase [11, 20]: ca. 2 fold | Brain Aβ1-40 maximum reduction relative to vehicle-treated rats [11, 20]: about 75% | Brain Aβ1-42 maximum reduction relative to vehicle-treated rats [11, 20]: about 75% | Effect on the overall level of Aβ ([2]; 0.46 to 333 nM): little if any effect | Plasma AUC at 50% inhibition (Aβ1-42 trough) [12]: 11 μM⋅h | inhibition at 50 µM [13]: ≤ 30% | AUC at 14 days ([14]; female): 508 µM·h | AUC at 14 days ([14]; male): 892 µM·h | Histologic changes suggestive of Notch inhibition ([14]; rat, 10, 30 or 100 mg/kg daily oral for 14 days, any dose level): no histologic changes suggestive of Notch inhibition | Aβ1-42 and Aβ1-40 detected by IP-MALDI mass spectroscopy [15]: no Aβ1-42 or Aβ1-40 was detected

Cc1ncn(-c2ccc3cc2OC/C=C\CNc2nc(nc4c2CC[C@H]4c2ccc(Cl)cc2F)N3)n1 [BMS-986133, (S,Z)-17-(4-chloro-2-fluorophenyl)-34-(3-methyl-1H-1,2,4-triazol-1-yl)-16,17-dihydro-15H-4-oxa-2,9-diaza-1(2,4)-cyclopenta[d]pyrimidina-3(1,3)-benzenacyclononaphan-6-ene]
Effect on CSF Aβ1-x or the sum of the four Aβ peptides ([16]; intravenous 5 or 15 mg/kg): little, if any, effect | CSF Aβ1-40 maximum reduction [16, 21]: ca. 75% | CSF Aβ1-42 maximum reduction [16, 21]: ca. 75% | Concentrations in blood plasma, dose proportionality [17]: dose-proportional

CC(C(=O)O)c1ccc(-c2ccccc2)c(F)c1 (stereo not drawn) [flurbiprofen]
Effect on Aβ1-42 levels in cerebrospinal fluid [18]: no effect
